Consider two molecules from paper PMC8359281 (Clinical Pharmacology in Drug Development, 2020).

The test system of data set [1] is free cortisol. The class given is in vivo, human. The note with it: oral methylprednisolone 16 mg once daily. In outline:
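In a single-centre, open-label, parallel-group study, healthy adults (18-50 years, BMI 18.5-30 kg/m2, 51-99 kg, confined on site) took methylprednisolone orally at 16 mg once daily for 15 days. The dose was then tapered to 8 mg daily for 2 days and 4 mg daily for 2 days. Blood for plasma free cortisol was drawn predose and 0.25–24 h postdose on days 1 and 15.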

In data set [2] the test system is free steroidogenic exposure. In words: Steroidogenic exposure and methylprednisolone/prednisone dose equivalence. The class given is in vivo, human. Conditions: methylprednisolone 16 mg once daily; derived by equation 2 (5 × AUCτ + AUECτ). In outline:
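Steady-state data came from day 15 of oral methylprednisolone at 16 mg once daily. Free methylprednisolone AUCτ (noncompartmental) and free cortisol AUECτ over one dosing interval were combined by integrating the per-timepoint free steroidogenic concentration equation. Weekly free cortisol exposure was converted to methylprednisolone-equivalent dose, assuming dose-proportionality. Prednisone equivalents used a coefficient of 1.25.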

For data set [3] the following is noted: cited from earlier work.
Data set [4] is described as follows: PK of ACTH1-24 after synthetic ACTH1-24 depot, phase 1 study. The class given is in vivo, human. Conditions: postdosing of synthetic ACTH1-24 depot.

Consider `C[C@H]1C[C@@H]2[C@H]([C@@H](O)C[C@@]3(C)[C@H]2CC[C@]3(O)C(=O)CO)[C@@]2(C)C=CC(=O)C=C12` [methylprednisolone], for which the “endogenous cortisol after administration” value in data set [1] was “negligible”. The “free steroidogenic exposure at steady state (AUECτSG)” value in data set [2] was determined as 305 ng·h/mL. Besides, in data set [3], the “potency of systemic action relative to cortisol” value is reported as 5 times.

“ACTH1-24: the first 24 amino acids of adrenocorticotropic hormone; analyte measured in plasma after synthetic ACTH1-24 depot”: the “time by which plasma concentrations fell below the quantification limit” value in data set [4] was less than 24 h.
